ChEMBL document CHEMBL1138476 (J Med Chem, 2009)

What was measured:
[1] = system: Canis familiaris; assay: Effect on respiratory function in spontaneously breathing mongrel dog assessed as change in intrapleural pressure at 5 mg/kg after intravenous infusion for 30 mins (RVb= -90.8+/-103 %); assay type: functional, Canis lupus familiaris
[2] = system: Canis familiaris; assay: Effect on respiratory function in spontaneously breathing mongrel dog assessed as change in heart rate at 5 mg/kg after intravenous infusion for 60 mins (RVb= -0.9+/-5.8 %); assay type: functional, Canis lupus familiaris
[3] = system: Canis familiaris; assay: Effect on respiratory function in spontaneously breathing mongrel dog assessed as change in pulmonary compliance at 5 mg/kg after intravenous infusion for 15 mins (RVb= 0.8+/-2.0 %); assay type: functional, Canis lupus familiaris
[4] = Elimination half life in rat at 1 mg/kg, iv and 5 mg/kg, po; assay type: ADME, organism-based; conditions: in vivo, read-out: beta t1/2 (converted)
Method in brief: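 Rats (n = 3) were dosed at 1 mg/kg iv in 10% DMAC, 70% propylene glycol and deionized water, and at 5 mg/kg po in 0.5% methylcellulose.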

[5] = system: Rattus norvegicus; assay: Toxicity in rat assessed as time spent on rotarod at 1 mg/kg, po after 1 hr by rotarod test; assay type: organism-based; design: dose 1 mg/kg, route oral; conditions: in vivo
Method in brief: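 Rats (N = 8 per dose) dosed po in 0.25% Methocel 1 h before rotorod testing. Time on rotorod in s, given as mean ± SEM against a vehicle (zero dose) group.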

[6] = system: Canis familiaris; assay: Effect on respiratory function in spontaneously breathing mongrel dog assessed as change in peak expiratory flow at 5 mg/kg after intravenous infusion for 6 mins (RVb= 3.6+/-3.7 %); assay type: functional, Canis lupus familiaris
[7] = molecular target: T1, Adenosine receptor A1 (Homo sapiens) (UniProt P30542); assay: Inhibition of ligand binding in adenosine A1 receptor; design: scale not given: the % may be the effect or the level left
T1 sequence (whole entry): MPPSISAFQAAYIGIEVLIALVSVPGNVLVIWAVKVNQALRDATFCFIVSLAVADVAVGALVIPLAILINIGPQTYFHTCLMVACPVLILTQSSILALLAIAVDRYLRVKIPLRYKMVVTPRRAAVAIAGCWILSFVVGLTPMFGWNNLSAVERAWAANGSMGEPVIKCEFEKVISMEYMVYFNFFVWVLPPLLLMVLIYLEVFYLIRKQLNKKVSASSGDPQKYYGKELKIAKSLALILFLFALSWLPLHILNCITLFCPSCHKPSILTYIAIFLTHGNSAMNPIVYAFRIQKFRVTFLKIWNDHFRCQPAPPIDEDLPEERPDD
Method in brief: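 Screened at 10^-7 and 10^-5 M for binding inhibition. Then run twice in a dose–response format on the cloned rat adenosine A1 receptor expressed in CHO cells to obtain Ki.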

`CC[C@@H](C)Nc1nc(C)nc2c(-c3ccc(OC)nc3C)c(C)nn12` [PEXACERFONT] gave an Activity [1] of 8.6%, an Activity [2] of -2.3% and an Activity [3] of -2.2%. The half-life [4] was 13.5 h, the Time [5] was 133 s and the Activity [6] was -12.5%. For the same compound, the Activity [7] was 90%.
